Source: paper PMC5520516 (British Journal of Cancer, 2017)
Structures can show the parent of a compound that is named as a salt. Where two headings read alike, the source gives them in different places.

What was measured:
[1] = test system: well-vascularised breast cancer HTX; assay: Antitumour activity in well-vascularised breast cancer HTX; assay type: in vivo, human; details: for antitumour activity at tolerated doses / antitumour activity at toxic dose levels: SD, i.p.
[2] = test system: microtubules; details: ref Bonezzi et al, 2009; cited from earlier work
[3] = test system: endothelial cell; details: in vitro; ref Bonezzi et al, 2009; cited from earlier work
[4] = test system: tumour blood vessels; details: in vivo; ref Bonezzi et al, 2009; cited from earlier work
[5] = cited from earlier work
[6] = test system: advanced cancer; details: phase I, ref Seckl et al, 2012, cited from earlier work
[7] = test system: NCI 60-cell line panel (60 human tumour cell lines); details: cited from earlier work
[8] = test system: NCI 60-cell line panel (60 human tumour cell lines); assay: NCI in vitro 60-cell line screen; assay type: cell-based
How it was run: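 Test compounds were run in each of the 60 human tumour cell lines for 48 h of drug exposure. The data were summarised as a mean graph with COMPARE analysis.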

[9] = Pre-formulation / solubility; assay type: physicochemical
[10] = test system: doxorubicin-resistant, oestrogen receptor negative human breast cancer xenograft MT-3/ADR; assay: Antitumour activity in MT-3/ADR xenograft; assay type: in vivo
[11] = at 30 min; ref Burger et al, 2007; cited from earlier work
[12] = test system: two human renal cell cancer HTXs, a breast cancer HTX and a murine syngeneic colon cancer; details: P<0.01; ref Burger et al, 2007; cited from earlier work
[13] = ref Bradshaw and Westwell, 2004

COc1cc(-n2cncc2-c2ccc3ccccc3c2)cc(OC)c1OC [NSC736992]
antitumour activity at tolerated doses [1]: moderate | antitumour activity at toxic dose levels [1]: more pronounced | effect on microtubules [2]: disorganised microtubules | effect on endothelial cell morphology and capillary formation [3]: selectively affected endothelial cell morphology and capillary formation | blood vessel shutdown and tumour necrosis [4]: caused blood vessel shutdown and tumour necrosis

Cc1cc(-c2nc3cc(F)ccc3s2)ccc1NC(=O)[C@@H](N)CCCCN.Cl.Cl [Phortress]
water solubility [5, 13]: water-soluble | MTD ([6]; preliminary data): not reached | tolerability ([6]; preliminary data): well tolerated | patients classified as having stable disease ([6]; Thirty-three per cent of the patients): 14/42

COc1cc(-n2cncc2-c2ccc3ccccc3c2)cc(OC)c1OC [water-soluble salt of NSC736992]
density (size and number) of CD31+ blood vessels ([1]; alone or in combination): not affected | efficacy in combination with carboplatin or taxol ([1]; combination with carboplatin or taxol): not increased | efficacy (additional studies) ([1]; same HTX, also with other treatment schedules): moderate to borderline

Cc1cc(-c2nc3cc(F)ccc3s2)ccc1N [5F 203]
GI50 ([7]; NCI 60-cell line screen, ref Bradshaw and Westwell, 2004): low nanomolar | selectivity in NCI 60-cell line screen [7, 13]: selectivity against breast and ovarian cancer sub-panels

COc1ccc(-c2cncn2-c2cc(OC)c(OC)c(OC)c2)cc1 [NSC733436]
antitumour activity at tolerated doses [1]: moderate | antitumour activity at toxic dose levels [1]: more pronounced | effect on microtubules [2]: disorganised microtubules | effect on endothelial cell morphology and capillary formation [3]: selectively affected endothelial cell morphology and capillary formation | blood vessel shutdown and tumour necrosis [4]: caused blood vessel shutdown and tumour necrosis

COc1ccc2c(c1)[nH]c(=O)c1c3ccccc3cn21 [NSC 734237]
differential activity [8]: reasonable, but inconclusive | solubility [9]: quite insoluble | antitumour activity at the MTD ([10]; MTD, i.p., d8–12, 15–19): significant activity | antitumour activity ([10]; i.p., d8–12, 15–19): dose-dependent antitumour activity | CD31+ microvessel density (immunohistochemistry) ([10]; in vivo): dose-dependent reduction | Ki-67 staining (immunohistochemistry) ([10]; in vivo): dose-dependent reduction

COc1ccc(-c2cncn2-c2cc(OC)c(OC)c(OC)c2)cc1F [NSC736359]
antitumour activity at tolerated doses [1]: moderate | antitumour activity at toxic dose levels [1]: more pronounced | effect on microtubules [2]: disorganised microtubules | effect on endothelial cell morphology and capillary formation [3]: selectively affected endothelial cell morphology and capillary formation | blood vessel shutdown and tumour necrosis [4]: caused blood vessel shutdown and tumour necrosis

COc1ccc(/C=C\c2cc(OC)c(OC)c(OC)c2)cc1O [Combretastatin A-4, reference compound]
solubility ([5]; ref Dark et al, 1997, Tozer et al, 2002): poorly soluble

COc1ccc(C2=CN3C(=O)c4cc(OC)c(OC)cc4N=C[C@@H]3C2)cc1 [DRH-417]
IC50 ([7]; read-out: mean IC50, NCI 60-cell line panel, ref Burger et al, 2007): 3 nM | peak plasma concentration [11]: 171 nM | antitumour activity in vivo [12]: marked activity
